According to ChEMBL document CHEMBL3271984, “Antifungal activity of 4-substituted crotonic acid esters” (1976):
In brackets after ≈: the same amount, converted by molar mass.

Assays:
Assay type in all cases: functional
Mucor mucedo [1] = experiment: Antifungal activity against Mucor mucedo ATCC 7941 assessed as growth inhibition at pH 7 incubated for 20 hrs in presence of 10% beef serum; conditions: ATCC 7941, 20 h, read-out: MIC100
In short: (§1)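 Agar dilution in Sabouraud dextrose agar at pH 5.6 or 7.0, with or without 10% beef serum. C. albicans and M. mucedo were incubated 20 h at 37°; A. niger and T. mentagrophytes 5 days at 28°. The value is the minimal µg/ml giving 100% inhibition. Steps were 1 µg/ml up to 10, 2 up to 20, then 10 up to 100 µg/ml maximum.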

Aspergillus niger [2] = experiment: Antifungal activity against Aspergillus niger ATCC 1004 assessed as growth inhibition at pH 5.6 incubated for 5 days in presence of 10% beef serum; conditions: ATCC 1004, 120 h, read-out: MIC100; in short: as §1
Mucor mucedo [3] = experiment: Antifungal activity against Mucor mucedo ATCC 7941 assessed as ratio of cysteine to compound at pH 7 incubated for 20 hrs in absence of 10% beef serum
In short: (§2)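 Sabouraud agar at pH 7.0 without beef serum. The toxicant was added at one increment above its minimal inhibitory level for each organism. Cystine, cysteine or glutathione was added at molar ratios of 1:1 to 10:1 versus toxicant, in 1-equiv steps. Plates were inoculated and incubated at 37° for 20 h (C. albicans, M. mucedo) or 28° for 5 days (A. niger, T. mentagrophytes), then scored for growth.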

[4] = tested on: Trichophyton mentagrophytes; experiment: Antifungal activity against Trichophyton mentagrophytes ATCC 9129 assessed as growth inhibition at pH 5.6 incubated for 5 days in presence of 10% beef serum; conditions: ATCC 9129, 120 h, read-out: MIC100; in short: as §1
Aspergillus niger [5] = experiment: Antifungal activity against Aspergillus niger ATCC 1004 assessed as growth inhibition at pH 7 incubated for 5 days in presence of 10% beef serum; conditions: ATCC 1004, 120 h, read-out: MIC100; in short: as §1
Mucor mucedo [6] = experiment: Antifungal activity against Mucor mucedo ATCC 7941 assessed as ratio of glutathione to compound at pH 7 incubated for 20 hrs in absence of 10% beef serum; in short: as §2
Mucor mucedo [7] = experiment: Antifungal activity against Mucor mucedo ATCC 7941 assessed as growth inhibition at pH 5.6 incubated for 20 hrs in absence of 10% beef serum; conditions: ATCC 7941, 20 h, read-out: MIC100; in short: as §1
Candida albicans [8] = experiment: Antifungal activity against Candida albicans ATCC 10231 assessed as growth inhibition at pH 7 incubated for 20 hrs in presence of 10% beef serum; conditions: ATCC 10231, 20 h, read-out: MIC100; in short: as §1
Candida albicans [9] = experiment: Antifungal activity against Candida albicans ATCC 10231 assessed as ratio of cystine to compound at pH 7 incubated for 20 hrs in absence of 10% beef serum; in short: as §2
Mucor mucedo [10] = experiment: Antifungal activity against Mucor mucedo ATCC 7941 assessed as ratio of cystine to compound at pH 7 incubated for 20 hrs in absence of 10% beef serum; in short: as §2
Aspergillus niger [11] = experiment: Antifungal activity against Aspergillus niger ATCC 1004 assessed as growth inhibition at pH 7 incubated for 5 days in absence of 10% beef serum; conditions: ATCC 1004, 120 h, read-out: MIC100; in short: as §1
Aspergillus niger [12] = experiment: Antifungal activity against Aspergillus niger ATCC 1004 assessed as ratio of glutathione to compound at pH 7 incubated for 5 days in absence of 10% beef serum; in short: as §2
Aspergillus niger [13] = experiment: Antifungal activity against Aspergillus niger ATCC 1004 assessed as ratio of cystine to compound at pH 7 incubated for 5 days in absence of 10% beef serum; in short: as §2
[14] = tested on: Trichophyton mentagrophytes; experiment: Antifungal activity against Trichophyton mentagrophytes ATCC 9129 assessed as growth inhibition at pH 7 incubated for 5 days in absence of 10% beef serum; conditions: ATCC 9129, 120 h, read-out: MIC100; in short: as §1
[15] = tested on: Trichophyton mentagrophytes; experiment: Antifungal activity against Trichophyton mentagrophytes ATCC 9129 assessed as growth inhibition at pH 7 incubated for 5 days in presence of 10% beef serum; conditions: ATCC 9129, 120 h, read-out: MIC100; in short: as §1
Candida albicans [16] = experiment: Antifungal activity against Candida albicans ATCC 10231 assessed as growth inhibition at pH 7 incubated for 20 hrs in absence of 10% beef serum; conditions: ATCC 10231, 20 h, read-out: MIC100; in short: as §1
[17] = tested on: Trichophyton mentagrophytes; experiment: Antifungal activity against Trichophyton mentagrophytes ATCC 9129 assessed as ratio of cysteine to compound at pH 7 incubated for 5 days in absence of 10% beef serum; in short: as §2
Aspergillus niger [18] = experiment: Antifungal activity against Aspergillus niger ATCC 1004 assessed as ratio of cysteine to compound at pH 7 incubated for 5 days in absence of 10% beef serum; in short: as §2
Candida albicans [19] = experiment: Antifungal activity against Candida albicans ATCC 10231 assessed as growth inhibition at pH 5.6 incubated for 20 hrs in absence of 10% beef serum; conditions: ATCC 10231, 20 h, read-out: MIC100; in short: as §1
Candida albicans [20] = experiment: Antifungal activity against Candida albicans ATCC 10231 assessed as growth inhibition at pH 5.6 incubated for 20 hrs in presence of 10% beef serum; conditions: ATCC 10231, 20 h, read-out: MIC100; in short: as §1
Candida albicans [21] = experiment: Antifungal activity against Candida albicans ATCC 10231 assessed as ratio of cysteine to compound at pH 7 incubated for 20 hrs in absence of 10% beef serum; in short: as §2
Mucor mucedo [22] = experiment: Antifungal activity against Mucor mucedo ATCC 7941 assessed as growth inhibition at pH 7 incubated for 20 hrs in absence of 10% beef serum; conditions: ATCC 7941, 20 h, read-out: MIC100; in short: as §1
[23] = tested on: Trichophyton mentagrophytes; experiment: Antifungal activity against Trichophyton mentagrophytes ATCC 9129 assessed as ratio of glutathione to compound at pH 7 incubated for 5 days in absence of 10% beef serum; in short: as §2
[24] = tested on: Trichophyton mentagrophytes; experiment: Antifungal activity against Trichophyton mentagrophytes ATCC 9129 assessed as ratio of cystine to compound at pH 7 incubated for 5 days in absence of 10% beef serum; in short: as §2
[25] = tested on: Trichophyton mentagrophytes; experiment: Antifungal activity against Trichophyton mentagrophytes ATCC 9129 assessed as growth inhibition at pH 5.6 incubated for 5 days in absence of 10% beef serum; conditions: ATCC 9129, 120 h, read-out: MIC100; in short: as §1
Mucor mucedo [26] = experiment: Antifungal activity against Mucor mucedo ATCC 7941 assessed as growth inhibition at pH 5.6 incubated for 20 hrs in presence of 10% beef serum; conditions: ATCC 7941, 20 h, read-out: MIC100; in short: as §1
Candida albicans [27] = experiment: Antifungal activity against Candida albicans ATCC 10231 assessed as ratio of glutathione to compound at pH 7 incubated for 20 hrs in absence of 10% beef serum; in short: as §2
Aspergillus niger [28] = experiment: Antifungal activity against Aspergillus niger ATCC 1004 assessed as growth inhibition at pH 5.6 incubated for 5 days in absence of 10% beef serum; conditions: ATCC 1004, 120 h, read-out: MIC100; in short: as §1

| MIC (Mucor mucedo [7]) [µg/mL] | MIC [14] [µg/mL] | MIC (Mucor mucedo [22]) [µg/mL] | MIC [25] [µg/mL] | SMILES | Ratio (Mucor mucedo [3]) | Ratio (Mucor mucedo [6]) | Ratio (Mucor mucedo [10]) | Ratio [17] | Ratio [23] | Ratio [24] | other results |
| --- | --- | --- | --- | --- | --- | --- | --- | --- | --- | --- | --- |
| 6 (≈ 33.5 µM) | 5 (≈ 27.9 µM) | 10 (≈ 55.9 µM) | 3 (≈ 16.8 µM) | COC(=O)/C=C/CBr | 4 | 8 | >10 | 10 | 9 | >10 | MIC (Mucor mucedo [1]): 14 µg/mL; MIC (Aspergillus niger [2]): 50 µg/mL; MIC [4]: 5 µg/mL; MIC (Aspergillus niger [5]): 60 µg/mL; MIC (Candida albicans [8]): 30 µg/mL; Ratio (Candida albicans [9]): >10; MIC (Aspergillus niger [11]): 50 µg/mL (≈ 279 µM); Ratio (Aspergillus niger [12]): <1; Ratio (Aspergillus niger [13]): >10; MIC [15]: 6 µg/mL; MIC (Candida albicans [16]): 30 µg/mL (≈ 168 µM); Ratio (Aspergillus niger [18]): <1; MIC (Candida albicans [19]): 30 µg/mL (≈ 168 µM); MIC (Candida albicans [20]): 30 µg/mL; Ratio (Candida albicans [21]): 2; MIC (Mucor mucedo [26]): 8 µg/mL; Ratio (Candida albicans [27]): 3; MIC (Aspergillus niger [28]): 50 µg/mL (≈ 279 µM) |
| 70 (≈ 479 µM) | 70 (≈ 479 µM) | 80 (≈ 547 µM) | 90 (≈ 616 µM) | COC(=O)/C=C/CSC | <1 | <1 | >10 | <1 | <1 | >10 | – |
